From ChEMBL document CHEMBL1250442, “Inhibiting gene expression at transcription start sites in chromosomal DNA with antigene RNAs” (Nat Chem Biol, 2005)
The source made the active and inactive calls. The rule behind the calls is not given here.

Tests used:
[1] = test system: T47D; assay: Effect of DNA methylation at (+1) CpG site near androgen receptor transcription start site (-9) in human T47D cells by sodium bisulfite sequencing analysis; type: functional, cell-based
Outline: (§1)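 T47D cells grown in RPMI-1640 with 10% FBS, 0.5% NEAA, insulin and P/S at 37 °C, 5% CO2. They were plated at 80,000 cells/well 2 days before lipid transfection with 25 nM or 100 nM duplex, with medium changed at 24 h. Cells were harvested 5 days post-transfection. 100 ng bisulfite-treated DNA was PCR-amplified, and products were TA-cloned. 5–15 colonies per plate were sequenced.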

[2] = test system: T47D; assay: Effect of DNA methylation at (+19) CpG site near androgen receptor transcription start site (-9) in human T47D cells by sodium bisulfite sequencing analysis; type: functional, cell-based; outline: as §1
[3] = test system: T47D; assay: Effect of DNA methylation at (-124) CpG site near androgen receptor transcription start site (-9) in human T47D cells by sodium bisulfite sequencing analysis; type: functional, cell-based
Outline: (§2)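 T47D cells (RPMI-1640, 10% FBS, NEAA, insulin; 37 °C, 5% CO2) transfected with agRNA duplexes via Oligofectamine, medium changed at 24 h. Genomic DNA bisulphite-treated, regions around AR and hPR-B start sites PCR-amplified (HotStarTaq, 100 ng treated DNA), gel-purified, TOPO TA cloned; 5–15 colonies per plate miniprepped and sequenced.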

[4] = test system: T47D; assay: Effect of DNA methylation at (+43) CpG site near androgen receptor transcription start site (-9) in human T47D cells by sodium bisulfite sequencing analysis; type: functional, cell-based; outline: as §2
[5] = test system: T47D; assay: Effect of DNA methylation at (-122) CpG site near androgen receptor transcription start site (-9) in human T47D cells by sodium bisulfite sequencing analysis; type: functional, cell-based; outline: as §2
[6] = test system: T47D; assay: Effect of DNA methylation at (-31) CpG site near androgen receptor transcription start site (-9) in human T47D cells by sodium bisulfite sequencing analysis; type: functional, cell-based; outline: as §2
[7] = test system: T47D; assay: Inhibition of PR-A gene expression in human T47D cells at 25 nM by syber green assay in presence of 10 nM estradiol; type: functional, cell-based
[8] = test system: T47D; assay: Inhibition of PR-B mRNA gene expression in human T47D cells at 100 nM by syber green assay; type: functional
Outline: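 T47D cells in RPMI-1640 with 10% FBS, NEAA, insulin, 37 °C, 5% CO2. Plated two days before transfection without antibiotics. Oligofectamine-mediated duplex RNA transfection at 100 nM final, medium changed at 24 h, harvest five days post-transfection. Total RNA extracted with TRIzol. hPR mRNA quantified by SYBR Green qPCR: 50 °C 2 min, 95 °C 10 min, then 40 cycles of 95 °C 15 s / 60 °C 1 min.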

[9] = test system: T47D; assay: Inhibition of PR-A mRNA gene expression in human T47D cells at 100 nM by syber green assay; type: functional
Outline: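 T47D cells plated at 80,000/well without antibiotics two days before Oligofectamine transfection with agRNA duplex (25 or 100 nM final); medium changed at 24 h, harvest day 5 unless stated otherwise. TRIzol total RNA; PR mRNA by real-time PCR with SYBR Green: 50 °C 2 min, 95 °C 10 min, 40 cycles 95 °C 15 s/60 °C 1 min.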

[10] = test system: T47D; assay: Effect of DNA methylation at (-43) CpG site near androgen receptor transcription start site (-9) in human T47D cells by sodium bisulfite sequencing analysis; type: functional, cell-based; outline: as §2
[11] = test system: T47D; assay: Effect of DNA methylation at (-126) CpG site near androgen receptor transcription start site (-9) in human T47D cells by sodium bisulfite sequencing analysis; type: functional, cell-based; outline: as §2
[12] = test system: T47D; assay: Inhibition of androgen receptor expression in human T47D cells after 12 days at 100 nM by syber green assay; type: functional, cell-based
Outline: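 AR expression in T47D cells, grown in RPMI-1640 with 10% FBS, NEAA and insulin. Plated antibiotic-free two days before Oligofectamine transfection with 100 nM duplex RNA; medium replaced after 24 h. TRIzol total RNA. SYBR Green real-time PCR: 50 °C 2 min, 95 °C 10 min, 40 cycles of 95 °C 15 s and 60 °C 1 min.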

[13] = test system: T47D; assay: Effect of DNA methylation at (-36) CpG site near androgen receptor transcription start site (-9) in human T47D cells by sodium bisulfite sequencing analysis; type: functional, cell-based; outline: as §2
[14] = test system: T47D; assay: Effect of DNA methylation at (-178) CpG site near androgen receptor transcription start site (-9) in human T47D cells by sodium bisulfite sequencing analysis; type: functional, cell-based; outline: as §2
[15] = test system: T47D; assay: Inhibition of PR-B gene expression in human T47D cells at 25 nM by syber green assay in presence of 10 nM estradiol; type: functional, cell-based
[16] = test system: T47D; assay: Effect of DNA methylation at (-132) CpG site near androgen receptor transcription start site (-9) in human T47D cells by sodium bisulfite sequencing analysis; type: functional, cell-based; outline: as §2
[17] = test system: T47D; assay: Effect of DNA methylation at (-52) CpG site near androgen receptor transcription start site (-9) in human T47D cells by sodium bisulfite sequencing analysis; type: functional, cell-based; outline: as §2
[18] = test system: T47D; assay: Effect of DNA methylation at (-57) CpG site near androgen receptor transcription start site (-9) in human T47D cells by sodium bisulfite sequencing analysis; type: functional, cell-based; outline: as §2
[19] = test system: T47D; assay: Effect of DNA methylation at (-167) CpG site near androgen receptor transcription start site (-9) in human T47D cells by sodium bisulfite sequencing analysis; type: functional, cell-based; outline: as §2
[20] = test system: T47D; assay: Effect of DNA methylation at (-172) CpG site near androgen receptor transcription start site (-9) in human T47D cells by sodium bisulfite sequencing analysis; type: functional, cell-based; outline: as §2
[21] = test system: T47D; assay: Effect of DNA methylation at (+11) CpG site near androgen receptor transcription start site (-9) in human T47D cells by sodium bisulfite sequencing analysis; type: functional, cell-based; outline: as §1

Structure (SMILES): Cc1cn(CC(=O)N(CCNC(=O)CN(CCNC(=O)CN(CCNC(=O)CN(CCNC(=O)CN(CCNC(=O)CN(CCNC(=O)CN(CCNC(=O)CN(CCNC(=O)CN(CCNC(=O)CN(CCNC(=O)CN(CCNC(=O)CN(CCNC(=O)CN(CCNC(=O)CN(CCNC(=O)CN(CCNC(=O)CN(CCNC(=O)CN(CCNC(=O)CN(CCNC(=O)CN(CCNC(=O)CN(CCNC(=O)CN)C(=O)Cn2ccc(N)nc2=O)C(=O)Cn2ccc(N)nc2=O)C(=O)Cn2cnc3c(N)ncnc32)C(=O)Cn2ccc(N)nc2=O)C(=O)Cn2ccc(N)nc2=O)C(=O)Cn2ccc(=O)[nH]c2=O)C(=O)Cn2ccc(N)nc2=O)C(=O)Cn2ccc(N)nc2=O)C(=O)Cn2ccc(N)nc2=O)C(=O)Cn2cnc3c(N)ncnc32)C(=O)Cn2cnc3c(=O)[nH]c(N)nc32)C(=O)Cn2ccc(N)nc2=O)C(=O)Cn2cnc3c(=O)[nH]c(N)nc32)C(=O)Cn2ccc(N)nc2=O)C(=O)Cn2ccc(N)nc2=O)C(=O)Cn2ccc(N)nc2=O)C(=O)Cn2ccc(N)nc2=O)C(=O)Cn2ccc(N)nc2=O)C(=O)Cn2ccc(=O)[nH]c2=O)CC(=O)NCCN(CC(=O)NCC(=O)O)C(=O)Cn2cc(C)c(=O)[nH]c2=O)c(=O)[nH]c1=O
- Activity [1]: inactive
- Activity [2]: inactive
- Activity [3]: inactive
- Activity [4]: inactive
- Activity [5]: inactive
- Activity [6]: inactive
- inhibition [7]: Active
- inhibition at 0.1 µM [8]: 82%
- inhibition at 0.1 µM [9]: 82%
- Activity [10]: inactive
- Activity [11]: inactive
- inhibition [12]: Active
- Activity [13]: inactive
- Activity [14]: inactive
- inhibition [15]: Active
- Activity [16]: inactive
- Activity [17]: inactive
- Activity [18]: inactive
- Activity [19]: inactive
- Activity [20]: inactive
- Activity [21]: inactive
